Published values of several laboratories.
Protocols differ between the studies behind these lines.
Target: Homeodomain-interacting protein kinase 4 (HIPK4, Homo sapiens, UniProt Q8NE63)
Sequence (Q8NE63 1-616, as in one of the studies): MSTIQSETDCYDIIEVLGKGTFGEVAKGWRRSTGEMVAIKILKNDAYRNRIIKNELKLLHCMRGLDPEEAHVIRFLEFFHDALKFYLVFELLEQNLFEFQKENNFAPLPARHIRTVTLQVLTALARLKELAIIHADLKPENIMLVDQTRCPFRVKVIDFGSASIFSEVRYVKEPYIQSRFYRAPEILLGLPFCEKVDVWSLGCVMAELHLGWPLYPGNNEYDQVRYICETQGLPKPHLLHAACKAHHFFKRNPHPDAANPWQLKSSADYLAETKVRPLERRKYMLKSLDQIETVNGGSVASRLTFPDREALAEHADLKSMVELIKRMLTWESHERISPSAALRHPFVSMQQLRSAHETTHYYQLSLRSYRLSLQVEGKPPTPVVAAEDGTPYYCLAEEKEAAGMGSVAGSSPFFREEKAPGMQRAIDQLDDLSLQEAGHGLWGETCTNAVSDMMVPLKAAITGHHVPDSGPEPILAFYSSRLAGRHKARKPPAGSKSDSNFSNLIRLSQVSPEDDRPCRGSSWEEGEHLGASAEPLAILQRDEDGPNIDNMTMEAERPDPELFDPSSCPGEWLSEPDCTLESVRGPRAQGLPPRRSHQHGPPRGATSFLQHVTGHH

Structure (SMILES)	test	setting	measurement	result
Nc1ncnc2occ(-c3ccc(NC(=O)Nc4cc(C(F)(F)F)ccc4F)cc3)c12	cell-free assay, inhibitor	20 µM	remaining signal	0.95%
CNC(=O)c1cc2c(Oc3ccc(NC(=O)C4(C(=O)Nc5ccc(F)cc5)CC4)cc3)ccnc2cc1OC	enzyme activity, inhibitor, radiometric	1 µM	inhibition	102%
O=C(Nc1cnc(Oc2ccc(F)cc2)nc1)N1CCc2ncccc2[C@@H]1c1ccc(F)cc1	cell-free assay, competition with immobilised ligand	1 µM	remaining binding	100%
N#CCCc1ccc2c(c1)-c1[nH]c3ccc([N+](=O)[O-])cc3c1CC(=O)N2	cell-free assay	0.5 µM	remaining signal	113%
O=C(O)c1ccc2c(c1)nc(NCCc1cccc(Cl)c1)c1ccncc12	enzyme activity, inhibitor, radiometric	1 µM	remaining activity	47%
COc1cc2ncnc(Nc3ccc(Oc4ccccc4)c(C)c3C)c2cc1OC	enzyme activity, inhibitor	1 µM	inhibition	-2%
CNC(=O)c1cc(Oc2ccc(NC(=O)Nc3ccc(Cl)c(C(F)(F)F)c3)cc2)ccn1	cell-free assay	0.5 µM	remaining signal	4.85%
CS(=O)(=O)c1cc(C2(NC(=O)c3cncc4c3cnn4-c3ccc(F)cc3)CC2)ccn1	cell-free assay, competition with immobilised ligand	1 µM	remaining binding	100%
O=C(O)c1ccc2c(c1)nc(NCCc1cccc(F)c1)c1ncncc12	enzyme activity, inhibitor, radiometric	1 µM	remaining activity	10%
CS(=O)(=O)N1CCCC(NC(=O)[C@H](CCC2CCCCC2)NC(=O)c2ccc(CNC(=O)c3cnc4ccccn34)cc2)C1 (some centres unmarked)	cell-free assay, competition with immobilised ligand	0.1 µM	remaining binding	88%
O=C(O)c1ccc2c(c1)nc(NCc1ccccc1)c1ccncc12	enzyme activity, inhibitor, radiometric	1 µM	remaining activity	33%
CCC(=O)N[C@@H]1CC[C@H](C(=O)N(C)c2ccc(-c3nc4ccccc4o3)cc2)C1	cell-free assay, competition with immobilised ligand	1 µM	remaining binding	100%
COc1cccc(CCNc2nc3cc(C(=O)O)ccc3c3cnccc23)c1	enzyme activity, inhibitor, radiometric	1 µM	remaining activity	-8%
O=C1NC(=O)c2cc(Nc3ccc(F)cc3)c(Nc3ccc(F)cc3)cc21	cell-free assay	0.5 µM	remaining signal	82.5%
O=C(Nc1cnn(-c2csc(C(=O)NC3COC3)c2)c1)Nc1c(F)cccc1Cl	enzyme activity, inhibitor	5 µM	remaining activity	111%
CNC(=O)Nc1ccc2c(c1)CC[C@@]21OC(=O)N(CC(=O)N(Cc2ccc(F)cc2)[C@@H](C)C(F)(F)F)C1=O	cell-free assay, competition with immobilised ligand	1 µM	remaining binding	97%
O=C(O)c1ccc2c(c1)nc(Nc1ccc3ccccc3c1)c1ncncc12	enzyme activity, inhibitor, radiometric	1 µM	remaining activity	109%
CCOc1cc(-c2nncn2C)ccc1Nc1ncc2cc(C)nc(NCC(C)(C)C)c2n1	enzyme activity, inhibitor, FRET	1 µM	inhibition	< 15%
O=C(O)c1ccc2c(c1)nc(Nc1ccc(F)c(Cl)c1)c1ccncc12	enzyme activity, inhibitor, radiometric	1 µM	remaining activity	75%
CCCOc1ccc([C@H]2[C@H](C(=O)O)[C@@H](c3ccc4c(c3)OCO4)CN2CC(=O)Nc2c(CC)cccc2CC)cc1	cell-free assay, competition with immobilised ligand	1 µM	remaining binding	70%
